Measurements taken from ChEMBL document CHEMBL3132813, “Exploring novel strategies for AIDS protozoal pathogens: α-helix mimetics targeting a key allosteric protein-protein interaction in C. hominis TS-DHFR” (Medchemcomm, 2013).

Columns and labels:
[1] = biological target: T1, Dihydrofolate reductase (Homo sapiens, UniProt P00374); test: Inhibition of human DHFR
T1 sequence (P00374 whole entry): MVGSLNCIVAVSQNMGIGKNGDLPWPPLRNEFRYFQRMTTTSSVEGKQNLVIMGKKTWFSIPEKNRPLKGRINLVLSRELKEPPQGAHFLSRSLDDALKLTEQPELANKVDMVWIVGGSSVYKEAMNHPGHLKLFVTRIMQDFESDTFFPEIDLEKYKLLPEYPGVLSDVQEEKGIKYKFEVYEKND
How it was run: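 Steady-state spectrophotometric assay at 340 nm, run separately for DHFR and TS reactions. Compound preincubated 30 min with enzyme and substrates before starting the reaction. Identical enzyme and ligand concentrations for all targets. DMSO-matched blank; rates normalized to it. IC50 as mean ± standard deviation.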

[2] = tested on: Cryptosporidium hominis; test: Inhibition of DHFR activity of Cryptosporidium hominis thymidylate synthase-dihydrofolate reductase beta face mutant by steady state kinetic assay relative wild type TS-DHFR
How it was run: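 Bifunctional TS–DHFR enzymes (wild type and crossover-helix mutants) were over-expressed in E. coli BL21 and purified. DHFR activity was followed at 340 nm by steady-state spectroscopy. Enzyme and substrates were preincubated with mimetic for 30 min before starting the reaction. Rates were normalized to a matched DMSO blank. Enzyme and ligand concentrations were the same for each target, and IC50 was given as mean ± SD.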

[3] = Inhibition of DHFR activity of Cryptosporidium hominis thymidylate synthase-dihydrofolate reductase beta face mutant by steady state kinetic assay
How it was run: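 Recombinant bifunctional TS–DHFR, Beta Face crossover-helix mutant, expressed in E. coli BL21. DHFR reaction was followed spectroscopically at 340 nm under steady-state conditions. Helix mimetic was added from a DMSO stock and preincubated with enzyme and substrates for 30 minutes before the reaction was started. Rates were normalized to a matched DMSO blank and fit as dose–response to give the IC50, reported as mean ± SD.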

CC(C)CN(C(=O)Nc1ccc(CCC(=O)O)cc1Cc1ccccc1)C(=O)c1ccc(OCC(=O)O)c(Cc2ccccc2)c1
IC50 [1]: > 1000 µM
Ratio IC50 [2]: 10
IC50 [3]: 18 µM
